An excerpt weighted towards active compounds, which were near 1.9% of everything screened.
beta cell repl – MIN6 beta-cell proliferation induction. MIN6 cells proliferation, ATPlite luminescence, 48 h; cells starved in 0.2% serum; 100% = growth in 10% serum. 330,000 tested, 0.29% active. proliferation, % at 10 µM;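 active means compounds whose signal lies at least 3.5 SD above the mean of all wells on their plate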
UCH37 DUB inh – inhibitors of human deubiquitinating enzyme UCH37; Q9Y5K5; purified proteasome/UCH37, Ub-AMC cleavage fluorescence; inhibition, % (no concentration beside the values); 330,000 tested, 0.33% active; AID 588478;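 active means mean inhibition over replicate wells above about 20%, limit read from the data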
Target sequence (Q9Y5K5 whole entry, looked up): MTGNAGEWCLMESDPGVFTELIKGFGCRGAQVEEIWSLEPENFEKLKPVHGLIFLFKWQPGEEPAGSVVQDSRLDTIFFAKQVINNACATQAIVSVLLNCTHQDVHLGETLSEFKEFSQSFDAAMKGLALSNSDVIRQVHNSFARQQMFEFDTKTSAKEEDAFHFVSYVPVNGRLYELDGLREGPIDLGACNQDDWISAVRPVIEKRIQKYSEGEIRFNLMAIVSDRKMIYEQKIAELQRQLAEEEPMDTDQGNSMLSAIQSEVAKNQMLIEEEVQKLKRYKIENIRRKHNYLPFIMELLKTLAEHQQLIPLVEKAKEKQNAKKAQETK
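Reagent: Ub-AMC substrate; assay system: Proteasome-associated human UCH37 deubiquitinase; controls: no-proteasome and no-compound wells; read-out: % inhibition of Ub-AMC cleavage fluorescence; timing: 30 min preincubation with enzyme, 25 min cleavage at room temperature; signal: AMC fluorescence from Ub-AMC cleavage, excitation 355 nm, emission 460 nm; buffer or medium: Tris-HCl pH 7.4 plus ovalbumin, ATP-MgCl2, DTT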
PG9 binder – small molecules binding HIV-1 gp120 antibody PG9; 360,000 tested, 0.43% active; inhibition, % at 6.7 µM; AID 624416; TR-FRET gp120-PG9 antibody binding; in the data active means inhibition above about 8.5%
Rce1 inhib – yeast Ras-converting enzyme inhibition. Q03530. yeast membranes, quenched prenylated peptide cleavage fluorescence. calls only. 290,000 tested, 0.27% active. AID 2563;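 active means fall in fluorescence gain of 50% or more versus controls, with final raw signal at or below 3038400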
Target sequence (Q03530 whole entry, looked up): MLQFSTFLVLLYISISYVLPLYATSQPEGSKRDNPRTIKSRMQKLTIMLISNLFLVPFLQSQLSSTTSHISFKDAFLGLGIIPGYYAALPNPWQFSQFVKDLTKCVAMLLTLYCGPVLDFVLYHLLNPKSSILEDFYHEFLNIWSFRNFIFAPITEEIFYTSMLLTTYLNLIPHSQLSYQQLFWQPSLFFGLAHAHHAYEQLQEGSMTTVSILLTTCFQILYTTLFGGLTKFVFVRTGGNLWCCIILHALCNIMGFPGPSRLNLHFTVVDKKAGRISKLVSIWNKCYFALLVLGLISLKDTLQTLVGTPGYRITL
Rev-erbA mod – modulates human Rev-erb alpha binding to DNA | Rev-erbα–FITC-DNA binding, fluorescence polarization, 90 min | activity, % at 10 µM | 370,000 tested, 0.79% active | P20393;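 active means activity above about 14%, limit read from the data; passing the limit was not always enough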
Yeast superoxide – lowers age-related superoxide in aged yeast cells; S. cerevisiae aged cells, superoxide DHE fluorescence; active compounds read low; superoxide response (% of plate mean), % at 10 µM; 330,000 tested, 0.18% active;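 active means superoxide response under a set limit, about three screen SD below normal, cut at about 65% in these data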;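 further: yeast aged for seven days with compound at 30 °C before DHE staining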
Numbers stand for hits; – = inactive; · = no result given; + = active, no number; ! = a repeat was not active.

SMILES	beta cell repl	UCH37 DUB inh	PG9 binder	Rce1 inhib	Rev-erbA mod	Yeast superoxide
O=C(Nc1cc(S(=O)(=O)N2CCOCC2)ccc1N1CCCC1)c1cnccn1	–	–	–	+	–	–
CC(=O)Nc1sc2c(c1-c1nc3ccccc3s1)CCN(C(C)=O)C2	·	·	·	·	–	·
Cc1cccc(-c2oc3ccccc3c2C#CCCO)c1	–	·	–	+	–	–
COc1ccc(C=NN2CCN(Cc3ccccc3)CC2)cc1	·	–	·	·	·	·
Cc1ccc2c(CN3CCN(Cc4ccc5c(c4)OCO5)CC3)cc(=O)oc2c1C	–	–	–	+!	–	–
Nc1nnnn1/N=C/c1cccc(OCc2ccccc2Cl)c1	–	·	–	+	–	–
CC(C)C(=O)NNC(=O)CSc1nc(C2CCCCC2)nc2ccccc12	–	–	–	–	–	–
CCOC(=O)/C(=C/C1=CC(=C/N(C)C)/C(=O)O1)C(C)=O	–	21.6	–	–	–	–
COc1cc2c(C#N)c(N3CCCCC3)nc(N)c2c(N)n1	–	–	–	+	–	–
NC(=O)[C@@H]1CC2(CC(c3cccc(NC(=O)CC(c4ccccc4)c4ccccc4)c3)=NO2)CN1C(=O)c1ccc(Cl)cc1 (some centres undefined)	–	–	–	+	–	–
O=c1c2ccccc2nc(-c2ccccc2)n1O	–	–	–	–	–	–
COc1cc(C=NNC(=O)c2ccccn2)ccc1OC(=O)c1ccccc1Br	·	–	·	·	·	·
O=C(N/N=C/c1cccc(C(F)(F)F)c1)c1ccc(O)cc1	–	·	–	·	–	63.3
COc1cc2c(cc1OC)C(C)N(C(=O)c1cc3c(=O)oc4ccc(C)cc4c3s1)CC2 (centres undefined)	–	·	–	+	–	–
CN1CCN(CCCNC(=O)c2cc3c(=O)n(C)c4ccccc4c3s2)CC1	–	–	–	+	–	–
O=C(C=NO)NCCN1CCCCC1	·	–	·	·	·	·
O=C(Nc1ccc(Cl)c([N+](=O)[O-])c1)C(Sc1ccccc1)c1ccccc1 (centres undefined)	–	–	–	+	–	–
COc1cc(C=NNC2=NC(C)(C)Cc3ccccc32)cc(OC)c1OC	·	–	·	·	·	·
Cc1cccc(NS(=O)(=O)c2cc(C(=O)NCCC3=CCCCC3)ccc2Cl)c1	–	21	–	–	–	–
O=C(O)c1cc(N=Nc2c(O)ccc3ccccc23)cc(C(=O)O)c1	·	26.4	–	·	–	·
Cc1n[nH]c(C)c1CCC(=O)NN=C/C=C/c1ccccc1	·	–	·	·	·	·
CCN1CCCc2cc(CN(CCN3CCOCC3)C(=S)Nc3ccccc3OC)ccc21	–	–	–	–	–	–
CC(=O)NN=C(C)c1cccc(NC(=O)c2cccs2)c1	·	–	·	·	·	·
Cn1ccsc1=NC(=O)Nc1ccccc1	·	–	·	·	·	·
C(=NNc1nc2ccccc2s1)c1ccccn1	·	–	·	·	·	·
SMILES	beta cell repl	UCH37 DUB inh	PG9 binder	Rce1 inhib	Rev-erbA mod	Yeast superoxide
CC(=NNC(=O)c1c(Br)c(C)nn1C)c1cccc(NC(=O)c2ccccc2C)c1	·	–	·	·	·	·
NC(=O)C1CCN(C2=C(NS(=O)(=O)c3ccc(Br)cc3)C(=O)c3ccccc3C2=O)CC1	–	21	–	–	–	–
NC1CCCCC1N=Cc1c(O)n(CCc2ccc(F)cc2)c(=O)[nH]c1=O (centres undefined)	·	–	–	–	–	·
CC(=O)OCc1nc2ccccc2s1	–	–	–	–	–	–
CC(Cc1ccccc1)=NNC(=O)CNC(=O)/C=C\c1ccccc1	·	–	·	·	·	·
CSc1ccc(Cl)c(C(=O)Nc2ccc(Cl)cn2)c1	–	–	–	–	–	–
O=[N+]([O-])c1ccc(/C=C/c2ccncc2)cc1	·	–	–	–	–	61.5
CCC(C)N(C(=O)CSc1nc(-c2cccs2)nc2ccccc12)C1CCS(=O)(=O)C1 (centres undefined)	·	–	–	·	–	·
C=CCOC(=O)C1=C[C@@H](c2ccc(C(F)(F)F)cc2)C[C@@H](OCCCCO)O1	–	21.4	–	–	–	·
CC(OC(=O)c1ccc2c(c1)OCO2)C(=O)NC1CCCCC1C (centres undefined)	–	–	–	·	–	·
C#Cc1ccc([C@@H]2C=C(C(=O)N3CCOCC3)O[C@H](OCC)[C@H]2CCCO)cc1	–	26.9	–	–	–	–
O=C(O)c1ccc2[nH]c3c(c2c1)CCCC3	–	21.0	–	–	–	–
CCn1cc(C(=O)NCCN(C)C)c(=O)c2cc(F)c(N3CCN(C)CC3)cc21	·	–	–	+	–	–
CC(=NNC(=O)CNc1ccc(Cl)cc1C)c1ccc(C)cc1	·	34	·	·	·	·
COc1ccccc1-c1coc2c(CN3CCOCC3)c(O)ccc2c1=O	–	–	–	+	–	–
N=C1N(N=Cc2ccccc2)C(=Nc2ccccc2)C(=S)N1c1ccccc1	·	–	·	·	·	·
CCOC(=O)c1ccc(NC(=O)N2CCN(Cc3ccccc3)CC2)cc1	–	–	–	+	–	–
CC(=NOC(=O)c1ccc(C)cc1)c1cccs1	·	–	·	·	·	·
COC(CN(C(=O)CCl)C(C(=O)NC1CCCC(C)C1C)c1ccc(C)cc1)OC (centres undefined)	–	22.4	·	–	·	–
COc1cc(C=NNC(=O)C2C(=O)NCC2c2ccccc2)cc(OC)c1O (centres undefined)	·	–	·	·	·	·
Cc1cc(C(=O)N[C@H](c2ccccc2)[C@@]2(C)C[C@@H]2[C@@H](C)C(=O)Nc2ccc3ccccc3c2)n(C)n1	–	–	–	+	–	–
COc1ccc(Cl)cc1C(=O)Nc1nc2ccc(S(C)(=O)=O)cc2s1	–	–	·	–	·	–
CC1=C(C#N)C(=O)NC(=O)/C1=C\c1ccc(-c2cc(C)c(C)cc2[N+](=O)[O-])o1	·	20	–	–	–	·
CCCOc1ccc(-c2nc3c(c(=O)[nH]c(=O)n3Cc3ccccc3)n2CCO)cc1OCC	–	–	–	+	–	–
CC(=NNC(=O)c1ccc(CSc2nncn2C)cc1)c1ccc2ccccc2c1	·	–	·	·	·	·
SMILES	beta cell repl	UCH37 DUB inh	PG9 binder	Rce1 inhib	Rev-erbA mod	Yeast superoxide
CCC(=O)Nc1cc(-c2nn(CC(=O)N3CCCCC3)c(=O)c3ccccc23)ccc1N1CCOCC1	–	–	–	+	–	–
CCOC(=O)C1CCCN(C(=O)CCn2nnnc2CN2CCOCC2)C1 (centres undefined)	–	–	–	+	–	–
O=C(O)c1ccccc1C=NNC(=S)NC1CCCCC1	·	–	·	·	·	·
CSc1nc(C)c2c(n1)N(c1ccc(O)cc1)CC2	–	–	–	–	–	–
O=C(COc1ccc(Br)cc1)NN=C1SCC(=O)N1c1ccc(F)cc1	·	–	·	·	·	·
COc1ccc2oc(-c3ccccc3)c(C(=O)N3CCOCC3)c2c1	–	–	–	+	–	–
O=C(Cn1cc(C=NNC(=O)c2cccc(C(F)(F)F)c2)c2ccccc21)Nc1ccc(F)cc1	·	–	·	·	·	·
Cc1[nH]c2ccccc2c1C=NNC(=O)Cn1nnc(-c2ccccc2)n1	·	–	·	·	·	·
CCn1c2ccccc2c2cc(NC(=O)COC(=O)c3ccccc3O)ccc21	–	–	–	–	–	–
COc1ccccc1Nc1nc2ccc(C)cc2cc1C#N	–	·	–	–	–	–
N#Cc1cc2c(nc1SCC(=O)Nc1nccs1)CCCCC2	–	–	37	–	–	–

Screening data as filed in PubChem BioAssay.
